Entries after “also recorded” stand apart in the source; their conditions may differ.
Legend:
Assay type in all cases: biochemical
[1] = target: rat liver glutathione transferase enzyme; test: Inhibition of rat liver GST
Procedure, shortened: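 Rat liver cytosol was the 100,000 ×g 60 min supernatant, taken after a 12,500 ×g spin of homogenate in 67 mM phosphate, pH 7.4, with 1.15% KCl. Assay used 0.125 mg/mL cytosol, 0.1 M potassium phosphate pH 6.5, 0.001 M GSH and CDNB, read at 340 nm for 5 min. Blanks used cytosol heat-denatured at 60°C for 20 min.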

human recombinant UGT1A1 = target: T1, human recombinant UGT1A1 (Homo sapiens, UniProt P22309); test: UGT-Glo luminescent inhibition assay, human recombinant UGT1A1
T1 sequence (P22309 26-533): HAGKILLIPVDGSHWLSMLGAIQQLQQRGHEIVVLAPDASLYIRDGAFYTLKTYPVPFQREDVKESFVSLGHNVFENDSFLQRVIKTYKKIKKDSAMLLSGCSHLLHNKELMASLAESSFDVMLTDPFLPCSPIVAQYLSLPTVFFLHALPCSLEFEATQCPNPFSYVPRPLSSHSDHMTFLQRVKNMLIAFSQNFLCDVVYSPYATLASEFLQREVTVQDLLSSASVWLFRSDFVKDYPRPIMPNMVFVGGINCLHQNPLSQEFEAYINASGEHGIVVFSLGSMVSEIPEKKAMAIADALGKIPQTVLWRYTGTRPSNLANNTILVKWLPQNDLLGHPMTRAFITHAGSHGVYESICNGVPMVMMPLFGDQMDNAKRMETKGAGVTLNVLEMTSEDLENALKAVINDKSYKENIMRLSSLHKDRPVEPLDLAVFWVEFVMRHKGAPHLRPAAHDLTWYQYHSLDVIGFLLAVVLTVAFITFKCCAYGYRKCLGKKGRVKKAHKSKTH
Procedure, shortened: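 UGT-Glo luminescent assay at 37°C with 0.1 mg/mL UGT supersomes, 20 µM multienzyme substrate and 4 mM UDPGA. Incubation was 90 min for UGT1A1 and 60 min for UGT2B7. Reactions were stopped with luciferin detection reagent plus D-cysteine for 20 min at room temperature, then luminescence read. Control microsomes lacking UGT served as negative control. Extracts were tested at 0.1–1000 µg/mL and constituents at 0.02–200 µM. IC50 was fitted by nonlinear regression; three determinations from two experiments.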

[2] = target: human glutathione transferase Pi-1 (hGSTP1) (Homo sapiens, UniProt P09211); test: Inhibition of human GST Pi-1
Procedure, shortened: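 Purified recombinant human GSTP1 (0.003 mg/mL) in 0.1 M potassium phosphate, pH 6.5, with 0.001 M GSH and CDNB as substrate. Test compounds were tested at 0.01–500 µM and extracts at 0.01–1000 µg/mL. CDNB–GSH conjugation was read at 340 nm over 20 min. The blank replaced enzyme with buffer. Activity is expressed as percent of no-inhibitor control, 5 replicates.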

[3] = test system: rat liver UDP-glucuronosyltransferase enzyme (rat liver microsomes); test: Inhibition of rat liver UGT in rat liver microsomes; conditions: up to the highest concentration investigated
human recombinant UGT2B7 = target: T2, human recombinant UGT2B7 (Homo sapiens, UniProt P16662); test: UGT-Glo luminescent inhibition assay, human recombinant UGT2B7; conditions: human recombinant enzyme
T2 sequence (P16662 24-529): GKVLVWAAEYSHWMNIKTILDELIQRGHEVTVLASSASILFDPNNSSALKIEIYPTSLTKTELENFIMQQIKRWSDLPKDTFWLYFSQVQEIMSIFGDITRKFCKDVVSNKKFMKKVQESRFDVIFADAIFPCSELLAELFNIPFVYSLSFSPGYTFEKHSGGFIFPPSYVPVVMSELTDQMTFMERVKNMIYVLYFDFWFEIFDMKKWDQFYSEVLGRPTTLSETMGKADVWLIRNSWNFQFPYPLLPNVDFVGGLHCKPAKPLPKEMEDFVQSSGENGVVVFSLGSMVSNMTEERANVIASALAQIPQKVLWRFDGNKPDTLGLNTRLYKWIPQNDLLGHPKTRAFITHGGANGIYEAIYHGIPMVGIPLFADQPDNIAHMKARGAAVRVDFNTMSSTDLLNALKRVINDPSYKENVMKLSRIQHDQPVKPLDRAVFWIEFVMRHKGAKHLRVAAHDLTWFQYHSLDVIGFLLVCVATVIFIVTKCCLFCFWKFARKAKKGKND

Chain of human glutathione transferase Pi-1 (hGSTP1) (P09211 2-210 limits assumed): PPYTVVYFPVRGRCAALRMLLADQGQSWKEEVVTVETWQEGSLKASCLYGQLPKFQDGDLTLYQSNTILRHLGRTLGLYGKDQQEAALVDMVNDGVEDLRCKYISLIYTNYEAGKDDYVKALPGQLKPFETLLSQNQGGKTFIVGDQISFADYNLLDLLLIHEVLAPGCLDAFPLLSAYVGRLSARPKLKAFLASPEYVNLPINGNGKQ

## Tannic acid [reference compound]
[1]; CDNB substrate, mean ± SEM, n = 5
  IC50, rat liver GST: 4.83 ± 2.29 µg/mL

## CC(C)=CCC[C@@H](C)c1ccc(C)c(O)c1 [Xanthorrhizol, xanthorrhizol]
Human recombinant UGT1A1; ratio of IC50 values UGT2B7/UGT1A1
  inhibitory effect on UGT1A1 compared to UGT2B7: 3 times
[1]
  inhibition of rat liver GST (in words): very low inhibition or no inhibition
[2]
  inhibition of hGSTP1 (in words): did not show inhibition
[2]; read-out: percentage of inhibition of hGSTP1 activity
  inhibition at 500 µM: < 50%

## CC(C)=CCCC(C)c1ccc(C)cc1 (centres unmarked) [Curcumene, curcumene]
[3]
  inhibition of rat liver UGT enzyme activity (in words): did not show any inhibition
Human recombinant UGT1A1; human recombinant enzyme
  inhibition of UGT1A1 (in words): weaker inhibition
Human recombinant UGT2B7
  inhibition of UGT2B7 (in words): did not show any inhibition; also recorded: weaker inhibition
[1]
  inhibition of rat liver GST (in words): very low inhibition or no inhibition
[2]
  inhibition of hGSTP1 (in words): did not show inhibition
[2]; at the highest concentration determined (compounds 500 µM)
  percentage of inhibition of hGSTP1 activity: < 50%

Source: PMC5004525 (Pharmacognosy Research, 2016)
